ChEMBL document CHEMBL1123207, “Synthesis and structure-activity relationships of antibacterial phosphonopeptides incorporating (1-aminoethyl)phosphonic acid and (aminomethyl)phosphonic acid” (1986)
≈ marks a conversion by molar mass, not a printed value.

Tests used:
Enterobacter = assay: Compound was tested for its antibacterial activity against Enterobacter 250002 strain.; assay type: functional
Serratia marcescens = assay: Compound was tested for its antibacterial activity against Serratia marcescens ATCC 14756 strain.; assay type: functional
Klebsiella aerogenes = assay: Compound was tested for its antibacterial activity against Klebsiella aerogenes 331001 strain.; assay type: functional
Staphylococcus aureus [1] = assay: Compound was tested for its antibacterial activity against Staphylococcus aureus NCIB 8625 strain.; assay type: functional
Escherichia coli [2] = assay: Compound was tested for its antibacterial activity against Escherichia coli NCIB 8879 strain.; assay type: functional
Salmonella typhimurium = assay: Compound was tested for its antibacterial activity against Salmonella Typhimurium 538003 strain.; assay type: functional, Salmonella enterica subsp. enterica serovar Typhimurium; settings: Salmonella enterica
Enterococcus faecalis [3] = assay: Compound was tested for its antibacterial activity against Streptococcus faecalis 58511 strain.; assay type: functional
Haemophilus influenzae [4] = assay: Compound was tested for its antibacterial activity against Haemophilus influenzae NCTC 4560 strain.; assay type: functional
Staphylococcus aureus [5] = assay: Compound was tested in vitro for its antibacterial activity against Staphylococcus aureus 561037 strain.; assay type: functional
Escherichia coli [6] = assay: Compound was tested in vitro for its antibacterial activity against Escherichia coli NCIB 8879 strain.; assay type: functional
Haemophilus influenzae [7] = assay: Compound was tested in vitro for its antibacterial activity against Haemophilus influenzae NCTC 4560 strain.; assay type: functional
Enterococcus faecalis [8] = assay: Compound was tested in vitro for its antibacterial activity against Streptococcus faecalis FS5 strain.; assay type: functional
Escherichia coli [9] = assay: In vivo antibacterial activity was measured relative to alafosfalin against Escherichia coli 281007 strain after sc administration.; assay type: functional
Summary of the method: (§1)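 Mouse septicaemia model infected with E. coli 281007. Compound was dosed at 1, 3 and 5 h after infection, orally (po) for line 13 and subcutaneously (sc) for line 14. Activity is the relative molar activity of the analogue versus the L-Ala-L-Ala(P) reference, with both CD50 values taken in µmol/kg.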

Escherichia coli [10] = assay: In vivo antibacterial activity was measured relative to alafosfalin against Escherichia coli 281007 strain after po administration.; assay type: functional; summary of the method: as §1

| Compound | MIC (Enterobacter) [µg/mL] | MIC (Serratia marcescens) [µg/mL] | MIC (Klebsiella aerogenes) [µg/mL] | MIC (Staphylococcus aureus [1]) [µg/mL] | MIC (Escherichia coli [2]) [µg/mL] | MIC (Salmonella typhimurium) [µg/mL] | MIC (Enterococcus faecalis [3]) [µg/mL] | MIC (Haemophilus influenzae [4]) [µg/mL] | MIC (Staphylococcus aureus [5]) [µg/mL] | MIC (Escherichia coli [6]) [µg/mL] | MIC (Haemophilus influenzae [7]) [µg/mL] | MIC (Enterococcus faecalis [8]) [µg/mL] | CD50 (Escherichia coli [9]) [relative molar activity] | CD50 (Escherichia coli [10]) [relative molar activity] |
| --- | --- | --- | --- | --- | --- | --- | --- | --- | --- | --- | --- | --- | --- | --- |
| C[C@@H](NC(=O)[C@@H](N)CCCCN=C(N)N)P(=O)(O)O | 2 (≈ 6.77 µM) | 2 (≈ 6.77 µM) | 0.12 (≈ 0.406 µM) | 128 (≈ 433 µM) | 0.25 (≈ 0.847 µM) | 2 (≈ 6.77 µM) | 2 (≈ 6.77 µM) | 64 (≈ 217 µM) |  |  |  |  |  |  |
| C[C@H](N)C(=O)N[C@@H](C)C(=O)N[C@@H](C)C(=O)N[C@H](C)P(=O)(O)O |  |  |  |  |  |  |  |  | 32 (≈ 94.6 µM) | 0.12 (≈ 0.355 µM) | 0.06 (≈ 0.177 µM) | 0.25 (≈ 0.739 µM) |  |  |
| C[C@@H](NC(=O)[C@@H](N)CCCN=C(N)N)P(=O)(O)O | 1 (≈ 3.56 µM) | 2 (≈ 7.11 µM) | < 0.12 | 16 (≈ 56.9 µM) | 0.25 (≈ 0.889 µM) | 32 (≈ 114 µM) | 16 (≈ 56.9 µM) | 128 (≈ 455 µM) | 16 (≈ 56.9 µM) | 0.25 (≈ 0.889 µM) | 128 (≈ 455 µM) | 16 (≈ 56.9 µM) | 8.3 | 7.7 |
| CNCC(=O)N[C@@H](C)C(=O)N[C@@H](C)C(=O)N[C@H](C)P(=O)(O)O |  |  |  |  |  |  |  |  | > 128 | 0.016 (≈ 0.0473 µM) | 0.03 (≈ 0.0887 µM) | 0.06 (≈ 0.177 µM) | 8 | 1.05 |
| C[C@H](N)C(=O)N[C@@H](C)P(=O)(O)O [ALAFOSFALIN] | 1 (≈ 5.1 µM) | 8 (≈ 40.8 µM) | 0.5 (≈ 2.55 µM) | 32 (≈ 163 µM) | 1 (≈ 5.1 µM) | 64 (≈ 326 µM) | 2 (≈ 10.2 µM) | 64 (≈ 326 µM) | 4 (≈ 20.4 µM) | 0.5 (≈ 2.55 µM) | 4 (≈ 20.4 µM) | 2 (≈ 10.2 µM) | 1 | 1 |
| C[C@@H](NC(=O)[C@@H](N)CCS(C)(=O)=O)P(=O)(O)O | > 128 | > 128 | 32 (≈ 111 µM) | 32 (≈ 111 µM) | 16 (≈ 55.5 µM) | > 128 | 4 (≈ 13.9 µM) | 32 (≈ 111 µM) |  |  |  |  |  |  |
| CCC[C@H](NC)C(=O)N[C@@H](CCC)C(=O)N[C@@H](CCC)C(=O)N[C@H](C)P(=O)(O)O |  |  |  |  |  |  |  |  | 8 (≈ 18.3 µM) | 0.5 (≈ 1.15 µM) | 0.25 (≈ 0.573 µM) | 0.06 (≈ 0.137 µM) |  |  |
| C[C@@H](NC(=O)[C@@H](N)Cc1cccs1)P(=O)(O)O | 1 (≈ 3.59 µM) | 4 (≈ 14.4 µM) | 0.25 (≈ 0.898 µM) | 32 (≈ 115 µM) | 0.5 (≈ 1.8 µM) | 4 (≈ 14.4 µM) | 2 (≈ 7.19 µM) | 32 (≈ 115 µM) |  |  |  |  |  |  |
| CSC[C@H](N)C(=O)N[C@H](C)P(=O)(O)O | 0.03 (≈ 0.124 µM) | 0.5 (≈ 2.06 µM) | 0.03 (≈ 0.124 µM) | 16 (≈ 66.1 µM) | 0.03 (≈ 0.124 µM) | 0.25 (≈ 1.03 µM) | 2 (≈ 8.26 µM) | 4 (≈ 16.5 µM) |  |  |  |  |  |  |
| C[C@H](N)C(=O)N[C@@H](C)C(=O)N[C@H](C)P(=O)(O)O |  |  |  |  |  |  |  |  | 4 (≈ 15 µM) | 0.5 (≈ 1.87 µM) | 0.06 (≈ 0.225 µM) | 0.06 (≈ 0.225 µM) |  |  |
| CCC[C@H](NC(=O)CNC)C(=O)N[C@@H](CCC)C(=O)N[C@H](C)P(=O)(O)O |  |  |  |  |  |  |  |  | 16 (≈ 40.6 µM) | 0.04 (≈ 0.101 µM) | 0.015 (≈ 0.038 µM) | 0.12 (≈ 0.304 µM) | 1.9 | 1.1 |
| C[C@@H](NC(=O)[C@@H](N)CC[S+](C)[O-])P(=O)(O)O (stereo not given in full) | 32 (≈ 118 µM) | 32 (≈ 118 µM) | 4 (≈ 14.7 µM) | 8 (≈ 29.4 µM) | 4 (≈ 14.7 µM) | > 128 | 4 (≈ 14.7 µM) | 16 (≈ 58.8 µM) |  |  |  |  |  |  |
| C[C@@H](NC(=O)[C@@H](N)CS)P(=O)(O)O | > 128 | > 128 | 16 (≈ 70.1 µM) | > 128 | 32 (≈ 140 µM) | > 128 | > 128 | > 128 |  |  |  |  |  |  |
| CCCSC[C@H](N)C(=O)N[C@H](C)P(=O)(O)O | 0.06 (≈ 0.222 µM) | 0.5 (≈ 1.85 µM) | 0.03 (≈ 0.111 µM) | 8 (≈ 29.6 µM) | 0.06 (≈ 0.222 µM) | 0.25 (≈ 0.925 µM) | 2 (≈ 7.4 µM) | 64 (≈ 237 µM) |  |  |  |  |  |  |
| CCC[C@H](N)C(=O)N[C@H](C)P(=O)(O)O | 0.25 (≈ 1.12 µM) | 0.5 (≈ 2.23 µM) | 0.015 (≈ 0.0669 µM) | 8 (≈ 35.7 µM) | 0.03 (≈ 0.134 µM) | 0.25 (≈ 1.12 µM) | 1 (≈ 4.46 µM) | 4 (≈ 17.8 µM) | 8 (≈ 35.7 µM) | 0.03 (≈ 0.134 µM) | 4 (≈ 17.8 µM) | 1 (≈ 4.46 µM) | 8.8 | 1.1 |
| CSCC[C@H](N)C(=O)N[C@H](C)P(=O)(O)O | 1 (≈ 3.9 µM) | 2 (≈ 7.8 µM) | 0.12 (≈ 0.468 µM) | 1 (≈ 3.9 µM) | 0.25 (≈ 0.976 µM) | 8 (≈ 31.2 µM) | 1 (≈ 3.9 µM) | 16 (≈ 62.4 µM) |  |  |  |  |  |  |
| C[C@@H](NC(=O)[C@@H](N)Cc1ccccc1)P(=O)(O)O | 2 (≈ 7.35 µM) | 4 (≈ 14.7 µM) | 1 (≈ 3.67 µM) | 4 (≈ 14.7 µM) | 0.5 (≈ 1.84 µM) | 32 (≈ 118 µM) | 2 (≈ 7.35 µM) | 32 (≈ 118 µM) |  |  |  |  |  |  |
| C[C@@H](NC(=O)[C@@H](N)CCC/N=C(\N)N[N+](=O)[O-])P(=O)(O)O | 8 (≈ 24.5 µM) | 4 (≈ 12.3 µM) | 2 (≈ 6.13 µM) | 32 (≈ 98.1 µM) | 0.5 (≈ 1.53 µM) | 64 (≈ 196 µM) | 2 (≈ 6.13 µM) |  |  |  |  |  |  |  |
| CCC[C@H](NC(=O)[C@H](CC(C)C)NC)C(=O)N[C@@H](CCC)C(=O)N[C@H](C)P(=O)(O)O |  |  |  |  |  |  |  |  | 32 (≈ 71 µM) | 2 (≈ 4.44 µM) | 0.25 (≈ 0.555 µM) | 0.25 (≈ 0.555 µM) |  |  |
| C[C@@H](NC(=O)[C@@H](N)CF)P(=O)(O)O | 32 (≈ 149 µM) |  | 4 (≈ 18.7 µM) | 16 (≈ 74.7 µM) | 0.25 (≈ 1.17 µM) | 32 (≈ 149 µM) | 32 (≈ 149 µM) | 8 (≈ 37.4 µM) |  |  |  |  |  |  |
| CCC[C@H](NC(=O)[C@H](CCC)NC(=O)[C@@H](NC)C(C)C)C(=O)N[C@H](C)P(=O)(O)O |  |  |  |  |  |  |  |  | > 128 | 16 (≈ 36.7 µM) | 0.25 (≈ 0.573 µM) | 8 (≈ 18.3 µM) |  |  |
